# In ChEMBL document CHEMBL1799921, “3-(1,3,4-Thiadiazole-2-yl)quinoline derivatives: synthesis, characterization and anti-microbial activity” (Eur J Med Chem, 2011):
# Experiments:
# Staphylococcus aureus [1] = experiment: Antibacterial activity against Staphylococcus aureus measured at MIC after 18 hrs by halo zone test; type: functional
# Outline: (§1)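 Disk diffusion. Strains subcultured 18 h at 37 °C in BHI, then suspended in saline by McFarland to about 10⁵ CFU/mL. Suspension mixed 1:1 with antibiotic agar at 40 °C and plated. 6.0 mm paper disks loaded with dilutions from a DMSO stock (1 mg per 100 of DMSO). Incubated 18 h at 36 °C. Inhibition zone (mm) measured at the MIC. Amoxicillin and DMSO disks as controls.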
# Streptococcus pyogenes [2] = experiment: Antibacterial activity against Streptococcus pyogenes measured at MIC after 18 hrs by halo zone test; type: functional; outline: as §1
# Salmonella typhimurium [3] = experiment: Antibacterial activity against Salmonella Typhimurium measured at MIC after 18 hrs by halo zone test; type: functional, Salmonella enterica subsp. enterica serovar Typhimurium; outline: as §1
# Escherichia coli [4] = experiment: Antibacterial activity against Escherichia coli measured at MIC after 18 hrs by halo zone test; type: functional; outline: as §1
# Staphylococcus aureus [5] = experiment: Antibacterial activity against Staphylococcus aureus after 18 hrs by macro-dilution test; type: functional
# Outline: (§2)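 Tube macro-dilution. Compounds in DMSO serially diluted to final […]. 24 h old inoculum added to each tube. Standard inoculum […]. Incubated 18 h at 37 °C. MIC is the lowest concentration with no visible growth, read visually. DMSO negative and amoxicillin positive controls.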
# Streptococcus pyogenes [6] = experiment: Antibacterial activity against Streptococcus pyogenes after 18 hrs by macro-dilution test; type: functional; outline: as §2
# Salmonella typhimurium [7] = experiment: Antibacterial activity against Salmonella Typhimurium after 18 hrs by macro-dilution test; type: functional, Salmonella enterica subsp. enterica serovar Typhimurium; conditions: Salmonella enterica; outline: as §2
# Escherichia coli [8] = experiment: Antibacterial activity against Escherichia coli after 18 hrs by macro-dilution test; type: functional; outline: as §2
SMILES,inhibition zone (IZ) (Staphylococcus aureus [1]),inhibition zone (IZ) (Streptococcus pyogenes [2]),inhibition zone (IZ) (Salmonella typhimurium [3]),inhibition zone (IZ) (Escherichia coli [4]),MIC (Staphylococcus aureus [5]),MIC (Streptococcus pyogenes [6]),MIC (Salmonella typhimurium [7]),MIC (Escherichia coli [8])
CC(=O)N1N=C(N(C(C)=O)C2CCCCC2)SC1c1cc2ccccc2nc1Cl (stereo not drawn),14.03 mm,17.38 mm,14.59 mm,15.63 mm,256 µg/mL,256 µg/mL,64 µg/mL,128 µg/mL
CC(=O)N1N=C(N(C(C)=O)C2CCCCCCC2)SC1c1cc2cccc(Cl)c2nc1Cl (stereo not drawn),17.62 mm,17.94 mm,18.54 mm,16.36 mm,64 µg/mL,128 µg/mL,64 µg/mL,64 µg/mL
CC(=O)N1N=C(N(C(C)=O)C2CCCCC2)SC1c1cc2cccc(Cl)c2nc1Cl (stereo not drawn),17.39 mm,17.73 mm,16.72 mm,15.23 mm,64 µg/mL,128 µg/mL,256 µg/mL,128 µg/mL
CC1(C)S[C@@H]2[C@H](NC(=O)[C@H](N)c3ccc(O)cc3)C(=O)N2[C@H]1C(=O)O [AMOXICILLIN],20.85 mm,19.57 mm,21.82 mm,22.05 mm,32 µg/mL,32 µg/mL,32 µg/mL,32 µg/mL
CC(=O)NC1=NN(C(C)=O)C(c2cc3cccc(Cl)c3nc2Cl)S1 (stereo not drawn),18.13 mm,19.91 mm,17.27 mm,16.72 mm,64 µg/mL,64 µg/mL,64 µg/mL,64 µg/mL
CC(=O)N(C1=NN(C(C)=O)C(c2cc3cccc(Cl)c3nc2Cl)S1)c1ccc(C)cc1 (stereo not drawn),15.67 mm,17.09 mm,16.88 mm,18.11 mm,64 µg/mL,64 µg/mL,64 µg/mL,64 µg/mL
S=C(N/N=C/c1cc2cccc(Cl)c2nc1Cl)NC1CCCCC1,17.23 mm,13.73 mm,15.72 mm,15.23 mm,64 µg/mL,128 µg/mL,256 µg/mL,256 µg/mL
Cc1ccc(NC(=S)N/N=C/c2cc3cccc(Cl)c3nc2Cl)cc1,15.01 mm,15.76 mm,17.55 mm,15.88 mm,64 µg/mL,32 µg/mL,32 µg/mL,64 µg/mL
S=C(N/N=C/c1cc2ccccc2nc1Cl)NC1CCCC1,19.52 mm,21.07 mm,22.58 mm,21.12 mm,64 µg/mL,128 µg/mL,128 µg/mL,128 µg/mL
Cc1ccccc1NC(=S)N/N=C/c1cc2cccc(C)c2nc1Cl,14.8 mm,18.81 mm,13.94 mm,15.17 mm,32 µg/mL,64 µg/mL,32 µg/mL,64 µg/mL
Cc1ccc(NC(=S)N/N=C/c2cc3cccc(C)c3nc2Cl)cc1,19.24 mm,17.65 mm,17.18 mm,18.67 mm,32 µg/mL,64 µg/mL,32 µg/mL,64 µg/mL
CC(=O)N1N=C(N(C(C)=O)C2CCCCCCC2)SC1c1cc2cccc(C)c2nc1Cl (stereo not drawn),18.77 mm,15.45 mm,17.84 mm,19 mm,256 µg/mL,256 µg/mL,128 µg/mL,256 µg/mL
CC(=O)N(C1=NN(C(C)=O)C(c2cc3cccc(Cl)c3nc2Cl)S1)c1cc(F)ccc1F (stereo not drawn),12.99 mm,13.92 mm,17.59 mm,16.45 mm,64 µg/mL,64 µg/mL,64 µg/mL,64 µg/mL
NC(=S)N/N=C/c1cc2ccccc2nc1Cl,11.67 mm,16.97 mm,12.42 mm,17.76 mm,128 µg/mL,64 µg/mL,128 µg/mL,256 µg/mL
Cc1cccc2cc(/C=N/NC(=S)NC3CCCCCCC3)c(Cl)nc12,15.78 mm,14.45 mm,22.51 mm,16.61 mm,256 µg/mL,128 µg/mL,128 µg/mL,256 µg/mL
Cc1ccccc1NC(=S)N/N=C/c1cc2cccc(Cl)c2nc1Cl,18.9 mm,10.26 mm,10.53 mm,13.47 mm,32 µg/mL,64 µg/mL,32 µg/mL,64 µg/mL
Cc1cccc2cc(/C=N/NC(=S)NC3CCCCC3)c(Cl)nc12,12.75 mm,11.08 mm,15.66 mm,21.27 mm,128 µg/mL,256 µg/mL,256 µg/mL,128 µg/mL
S=C(N/N=C/c1cc2ccccc2nc1Cl)NC1CCCCCCC1,9.9 mm,13.67 mm,19.73 mm,13.23 mm,256 µg/mL,128 µg/mL,128 µg/mL,256 µg/mL
CC(=O)N1N=C(N(C(C)=O)C2CCCCC2)SC1c1cc2cccc(C)c2nc1Cl (stereo not drawn),15.42 mm,13.09 mm,12.01 mm,16.75 mm,128 µg/mL,128 µg/mL,256 µg/mL,256 µg/mL
CC(=O)N1N=C(N(C(C)=O)C2CCCCCCC2)SC1c1cc2ccccc2nc1Cl (stereo not drawn),14.57 mm,14.33 mm,18.82 mm,17.86 mm,128 µg/mL,128 µg/mL,64 µg/mL,256 µg/mL
CC(=O)N(C1=NN(C(C)=O)C(c2cc3cccc(C)c3nc2Cl)S1)c1ccc(C)cc1 (stereo not drawn),18.92 mm,18.32 mm,17.27 mm,18.16 mm,64 µg/mL,64 µg/mL,64 µg/mL,64 µg/mL
